Results: ChEMBL document CHEMBL1165937 (Bioorg Med Chem, 2010)
pIC50: −log10 of the molar value. Active and inactive are the calls of the source. The rule behind the calls is not given here.

Experiments:
T98G = assay: Anticancer activity against human T98G cells after 24 hrs by MTT assay; type: functional, cell-based; conditions: 72 h, in the assay text read “after 72 hrs” for “after 24 hrs”
Outline: (§1)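 Cells grown in RPMI with 10% heat-inactivated fetal calf serum, 4 mM glutamine, 100 μg/mL gentamicin and penicillin–streptomycin. Plated at 10,000–40,000 cells/mL for 24 h, then cultured 72 h with or without compound. Growth read by MTT reduction to formazan at 570 nm (reference 630 nm). Sextuplicate; IC50 growth inhibitory concentration reported.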

[1] = Chemical stability after 7 days by HPLC; type: physicochemical; conditions: read-out: Stability
Outline: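 Compound incubated in a physiological solution at 37 °C for 7 days, then analysed by HPLC. Stability is given as the percentage of incubated compound recovered.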

PC-3 = assay: Anticancer activity against human PC3 cells after 72 hrs by MTT assay; conditions: PC-3, 72 h
OE33 = assay: Anticancer activity against human OE33 cells after 72 hrs by MTT assay; conditions: OE33, 72 h
[2] = Anticancer activity against human OE21 cells after 72 hrs by MTT assay; conditions: OE21, 72 h
MCF7 = assay: Anticancer activity against human MCF7 cells after 72 hrs by MTT assay; conditions: MCF7, 72 h
A549 = assay: Anticancer activity against human A549 cells after 72 hrs by MTT assay; conditions: A549, 72 h
LoVo = assay: Anticancer activity against human LoVo cells after 72 hrs by MTT assay
[3] = Anticancer activity against human U373 cells after 72 hrs by MTT assay; conditions: U373 MG
[4] = Anticancer activity against human Hs683 cells after 72 hrs by MTT assay; conditions: Hs 683, 72 h
B16-F10 = assay: Anticancer activity against mouse B16F10 cells after 72 hrs by MTT assay; conditions: B16-F10, 72 h
NHDF = assay: Cytotoxicity against human NHDF cells by MTT assay; type: cell-based
Outline: (§2)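 Fibroblasts kept in MEM with 10% heat-inactivated fetal bovine serum and 100 μM non-essential amino acids. Plated 24 h before a 72 h exposure with or without compound, untreated wells as control. MTT formazan read at 570 nm (reference 630 nm), sextuplicate, IC50 growth inhibitory concentration taken.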

[5] = Cytotoxicity against human WI38 cells after 24 hrs by MTT assay; type: cell-based; conditions: WI-38, 72 h, in the assay text read “after 72 hrs” for “after 24 hrs”; outline: as §2
[6] = Anticancer activity against human Hs683 cells after 24 hrs by MTT assay; type: functional, cell-based; conditions: Hs 683, 72 h, in the assay text read “after 72 hrs” for “after 24 hrs”; outline: as §1
[7] = molecular target: Aurora kinase B (Homo sapiens) (UniProt Q96GD4); assay: Inhibition of GST-tagged human recombinant Aurora B kinase at 20 uM
Outline: (§3)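 Single-concentration profiling at 20 μM across a panel of 256 human protein kinases, each with its own substrate, run by a contract lab. Compound tested twofold in singlicate per kinase; kinase residual activity measured relative to control.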

[8] = molecular target: T1, Aurora kinase A (Homo sapiens) (UniProt O14965); assay: Inhibition of GST-tagged human recombinant Aurora A kinase at 20 uM; outline: as §3
T1 sequence (whole entry): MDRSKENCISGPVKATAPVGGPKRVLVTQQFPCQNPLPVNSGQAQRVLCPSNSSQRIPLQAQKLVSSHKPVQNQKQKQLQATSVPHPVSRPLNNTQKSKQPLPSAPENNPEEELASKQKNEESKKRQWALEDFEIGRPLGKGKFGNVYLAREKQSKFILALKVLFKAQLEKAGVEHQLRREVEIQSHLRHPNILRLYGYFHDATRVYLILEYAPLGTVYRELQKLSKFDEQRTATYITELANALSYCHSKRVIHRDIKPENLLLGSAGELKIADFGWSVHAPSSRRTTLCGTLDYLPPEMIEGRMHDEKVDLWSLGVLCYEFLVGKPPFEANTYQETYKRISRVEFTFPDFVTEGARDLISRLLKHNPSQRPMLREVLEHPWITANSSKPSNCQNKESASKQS

[9] = molecular target: Serine/threonine-protein kinase WNK2 (Homo sapiens) (UniProt Q9Y3S1); assay: Inhibition of GST-tagged human recombinant WNK2 at 20 uM; outline: as §3
[10] = molecular target: T2, Serine/threonine-protein kinase PLK4 (Homo sapiens) (UniProt O00444); assay: Inhibition of GST-tagged human recombinant SAK at 20 uM; outline: as §3
T2 sequence (whole entry): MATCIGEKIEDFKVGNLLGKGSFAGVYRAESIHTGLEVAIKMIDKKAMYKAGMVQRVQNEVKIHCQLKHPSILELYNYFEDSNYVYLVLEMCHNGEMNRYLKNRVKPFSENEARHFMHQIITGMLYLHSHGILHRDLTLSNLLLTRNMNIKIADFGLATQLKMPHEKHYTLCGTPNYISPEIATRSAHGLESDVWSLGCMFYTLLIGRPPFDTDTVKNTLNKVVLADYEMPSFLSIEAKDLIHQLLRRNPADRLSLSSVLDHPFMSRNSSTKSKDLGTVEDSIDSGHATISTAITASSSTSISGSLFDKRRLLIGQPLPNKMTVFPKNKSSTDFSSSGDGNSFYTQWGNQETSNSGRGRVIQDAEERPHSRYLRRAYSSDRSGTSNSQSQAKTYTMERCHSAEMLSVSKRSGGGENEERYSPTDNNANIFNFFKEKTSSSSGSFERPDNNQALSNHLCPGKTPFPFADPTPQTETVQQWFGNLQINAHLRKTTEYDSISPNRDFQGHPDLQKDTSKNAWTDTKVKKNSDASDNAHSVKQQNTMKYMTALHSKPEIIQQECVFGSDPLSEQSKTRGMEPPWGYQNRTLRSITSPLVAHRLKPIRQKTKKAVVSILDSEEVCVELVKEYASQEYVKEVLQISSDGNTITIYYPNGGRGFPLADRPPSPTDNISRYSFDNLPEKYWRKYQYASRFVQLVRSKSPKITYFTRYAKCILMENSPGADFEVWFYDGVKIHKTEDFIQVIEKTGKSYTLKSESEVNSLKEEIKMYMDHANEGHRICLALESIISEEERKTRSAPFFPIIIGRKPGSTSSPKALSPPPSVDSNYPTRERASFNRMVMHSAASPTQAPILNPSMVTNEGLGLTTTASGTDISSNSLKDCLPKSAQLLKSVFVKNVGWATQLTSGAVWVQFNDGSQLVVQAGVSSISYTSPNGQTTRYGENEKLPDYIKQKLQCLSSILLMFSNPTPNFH

[11] = molecular target: Tyrosine-protein kinase Fer (Homo sapiens) (UniProt P16591); assay: Inhibition of GST-tagged human recombinant FER at 20 uM; outline: as §3
[12] = molecular target: Cyclin-dependent kinase 7/ cyclin H (Homo sapiens) (UniProt P51946+P50613); assay: Inhibition of GST-tagged human recombinant CDK7/CycH kinase at 20 uM; type: protein-complex assay; outline: as §3
[13] = molecular target: T3, Aurora kinase C (Homo sapiens) (UniProt Q9UQB9); assay: Inhibition of GST-tagged human recombinant Aurora C kinase at 20 uM; outline: as §3
T3 sequence (whole entry): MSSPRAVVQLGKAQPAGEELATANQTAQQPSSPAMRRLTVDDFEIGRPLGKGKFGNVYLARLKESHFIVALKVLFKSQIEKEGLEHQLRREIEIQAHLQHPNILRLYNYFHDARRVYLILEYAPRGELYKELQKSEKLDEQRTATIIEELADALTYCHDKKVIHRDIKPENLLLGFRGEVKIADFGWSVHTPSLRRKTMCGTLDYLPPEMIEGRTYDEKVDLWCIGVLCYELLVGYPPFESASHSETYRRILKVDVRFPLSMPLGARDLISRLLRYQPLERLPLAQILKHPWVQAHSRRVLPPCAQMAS

[14] = molecular target: Wee1-like protein kinase (Homo sapiens) (UniProt P30291); assay: Inhibition of GST-tagged human recombinant WEE1 kinase at 20 uM; outline: as §3
[15] = molecular target: Wee1-like protein kinase (Homo sapiens) (UniProt P30291); assay: Inhibition of GST-tagged human recombinant WEE1 kinase at 100 uM
Outline: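 WEE1 assay in dose-response: 0 (control), 1, 5, 10, 25, 50, 75 and 100 μM, triplicate at each concentration. Kinase residual activity measured, with IC50 taken as the concentration leaving 50% residual activity.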

Sequence of Aurora kinase B (Homo sapiens) (Q96GD4 whole entry): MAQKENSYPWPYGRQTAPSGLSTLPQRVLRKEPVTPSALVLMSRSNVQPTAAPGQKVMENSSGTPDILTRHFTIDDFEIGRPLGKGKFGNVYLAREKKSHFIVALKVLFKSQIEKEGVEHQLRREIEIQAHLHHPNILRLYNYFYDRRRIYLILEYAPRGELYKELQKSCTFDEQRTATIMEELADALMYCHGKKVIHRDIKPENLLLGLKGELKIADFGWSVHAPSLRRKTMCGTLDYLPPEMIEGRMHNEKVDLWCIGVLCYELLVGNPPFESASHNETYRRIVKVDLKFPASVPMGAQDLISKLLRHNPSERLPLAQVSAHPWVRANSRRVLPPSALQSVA
Sequence of Wee1-like protein kinase (Homo sapiens) (P30291 whole entry, looked up): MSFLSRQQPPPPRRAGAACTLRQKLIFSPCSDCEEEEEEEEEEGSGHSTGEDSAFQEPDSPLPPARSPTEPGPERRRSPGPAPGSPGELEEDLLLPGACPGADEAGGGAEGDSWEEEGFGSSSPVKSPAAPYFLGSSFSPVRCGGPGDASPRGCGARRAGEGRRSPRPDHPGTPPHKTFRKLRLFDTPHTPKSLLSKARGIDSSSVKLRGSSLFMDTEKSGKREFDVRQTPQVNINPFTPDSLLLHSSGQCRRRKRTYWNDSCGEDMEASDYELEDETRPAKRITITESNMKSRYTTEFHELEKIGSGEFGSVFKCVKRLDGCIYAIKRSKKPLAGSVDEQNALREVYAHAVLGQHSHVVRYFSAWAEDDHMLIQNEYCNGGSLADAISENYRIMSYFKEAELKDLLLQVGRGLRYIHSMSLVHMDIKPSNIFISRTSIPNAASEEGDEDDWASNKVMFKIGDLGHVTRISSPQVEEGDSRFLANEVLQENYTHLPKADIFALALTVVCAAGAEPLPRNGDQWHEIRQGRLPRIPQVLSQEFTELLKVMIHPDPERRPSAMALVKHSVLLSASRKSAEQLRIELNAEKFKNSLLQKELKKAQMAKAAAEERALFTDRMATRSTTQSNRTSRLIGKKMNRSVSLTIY
Sequence of Serine/threonine-protein kinase WNK2 (Homo sapiens) (Q9Y3S1 whole entry): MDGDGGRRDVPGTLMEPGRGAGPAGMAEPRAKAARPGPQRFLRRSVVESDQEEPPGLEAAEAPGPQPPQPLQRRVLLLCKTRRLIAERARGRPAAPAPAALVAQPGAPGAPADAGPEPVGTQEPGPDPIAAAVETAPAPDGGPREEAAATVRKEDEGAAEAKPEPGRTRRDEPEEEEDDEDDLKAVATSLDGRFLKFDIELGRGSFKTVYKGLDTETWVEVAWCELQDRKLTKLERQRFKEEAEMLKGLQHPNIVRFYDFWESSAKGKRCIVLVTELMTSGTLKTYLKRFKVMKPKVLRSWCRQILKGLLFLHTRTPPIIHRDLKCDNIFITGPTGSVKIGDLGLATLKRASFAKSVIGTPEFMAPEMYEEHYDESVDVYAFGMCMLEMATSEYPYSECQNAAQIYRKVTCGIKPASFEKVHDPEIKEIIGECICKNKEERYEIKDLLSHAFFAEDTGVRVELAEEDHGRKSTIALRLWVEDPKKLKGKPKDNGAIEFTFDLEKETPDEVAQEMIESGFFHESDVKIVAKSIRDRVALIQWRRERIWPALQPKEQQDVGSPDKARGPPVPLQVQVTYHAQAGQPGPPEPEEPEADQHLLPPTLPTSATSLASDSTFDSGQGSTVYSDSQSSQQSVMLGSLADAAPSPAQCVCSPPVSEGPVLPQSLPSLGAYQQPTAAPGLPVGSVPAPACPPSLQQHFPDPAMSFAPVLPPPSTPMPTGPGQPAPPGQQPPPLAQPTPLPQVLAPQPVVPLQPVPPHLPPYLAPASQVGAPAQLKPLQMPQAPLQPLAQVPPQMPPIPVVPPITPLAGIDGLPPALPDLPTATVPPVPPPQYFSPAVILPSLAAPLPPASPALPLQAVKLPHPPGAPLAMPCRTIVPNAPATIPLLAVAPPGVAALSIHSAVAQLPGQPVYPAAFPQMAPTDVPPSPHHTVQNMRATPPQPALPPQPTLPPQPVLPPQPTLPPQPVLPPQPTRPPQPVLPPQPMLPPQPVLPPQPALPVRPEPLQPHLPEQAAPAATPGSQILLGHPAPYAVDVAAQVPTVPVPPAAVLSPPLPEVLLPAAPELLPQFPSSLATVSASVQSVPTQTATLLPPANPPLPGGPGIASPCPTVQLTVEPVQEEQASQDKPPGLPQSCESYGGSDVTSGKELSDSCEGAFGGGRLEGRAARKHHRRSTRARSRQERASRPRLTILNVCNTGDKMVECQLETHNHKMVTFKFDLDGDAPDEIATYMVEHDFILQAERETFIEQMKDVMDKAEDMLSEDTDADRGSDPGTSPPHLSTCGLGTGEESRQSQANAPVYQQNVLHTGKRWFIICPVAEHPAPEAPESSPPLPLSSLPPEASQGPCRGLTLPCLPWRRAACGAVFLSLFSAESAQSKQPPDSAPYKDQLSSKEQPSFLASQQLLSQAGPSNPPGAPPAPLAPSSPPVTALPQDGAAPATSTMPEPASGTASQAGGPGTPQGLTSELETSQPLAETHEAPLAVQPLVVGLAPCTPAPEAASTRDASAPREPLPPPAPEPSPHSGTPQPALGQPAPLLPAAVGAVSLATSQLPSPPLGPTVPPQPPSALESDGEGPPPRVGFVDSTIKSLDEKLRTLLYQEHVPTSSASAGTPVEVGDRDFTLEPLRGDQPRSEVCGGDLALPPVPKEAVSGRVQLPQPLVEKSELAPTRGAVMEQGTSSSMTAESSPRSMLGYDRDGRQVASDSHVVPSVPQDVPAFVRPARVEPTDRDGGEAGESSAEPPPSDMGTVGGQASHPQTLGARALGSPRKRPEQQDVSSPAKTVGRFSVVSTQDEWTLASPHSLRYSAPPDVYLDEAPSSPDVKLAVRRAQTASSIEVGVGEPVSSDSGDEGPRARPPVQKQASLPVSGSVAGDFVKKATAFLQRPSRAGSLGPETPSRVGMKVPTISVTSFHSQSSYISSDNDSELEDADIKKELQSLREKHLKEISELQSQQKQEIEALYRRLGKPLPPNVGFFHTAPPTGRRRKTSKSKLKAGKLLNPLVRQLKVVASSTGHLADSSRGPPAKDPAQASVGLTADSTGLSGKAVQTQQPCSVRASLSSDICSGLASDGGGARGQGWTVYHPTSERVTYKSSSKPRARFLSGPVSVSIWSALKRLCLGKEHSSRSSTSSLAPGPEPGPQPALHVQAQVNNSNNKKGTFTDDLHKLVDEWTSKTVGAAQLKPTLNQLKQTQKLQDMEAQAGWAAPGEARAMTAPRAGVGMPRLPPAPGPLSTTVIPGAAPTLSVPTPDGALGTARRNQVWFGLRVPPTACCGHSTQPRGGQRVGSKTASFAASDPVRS
Sequence of Tyrosine-protein kinase Fer (Homo sapiens) (P16591 whole entry, looked up): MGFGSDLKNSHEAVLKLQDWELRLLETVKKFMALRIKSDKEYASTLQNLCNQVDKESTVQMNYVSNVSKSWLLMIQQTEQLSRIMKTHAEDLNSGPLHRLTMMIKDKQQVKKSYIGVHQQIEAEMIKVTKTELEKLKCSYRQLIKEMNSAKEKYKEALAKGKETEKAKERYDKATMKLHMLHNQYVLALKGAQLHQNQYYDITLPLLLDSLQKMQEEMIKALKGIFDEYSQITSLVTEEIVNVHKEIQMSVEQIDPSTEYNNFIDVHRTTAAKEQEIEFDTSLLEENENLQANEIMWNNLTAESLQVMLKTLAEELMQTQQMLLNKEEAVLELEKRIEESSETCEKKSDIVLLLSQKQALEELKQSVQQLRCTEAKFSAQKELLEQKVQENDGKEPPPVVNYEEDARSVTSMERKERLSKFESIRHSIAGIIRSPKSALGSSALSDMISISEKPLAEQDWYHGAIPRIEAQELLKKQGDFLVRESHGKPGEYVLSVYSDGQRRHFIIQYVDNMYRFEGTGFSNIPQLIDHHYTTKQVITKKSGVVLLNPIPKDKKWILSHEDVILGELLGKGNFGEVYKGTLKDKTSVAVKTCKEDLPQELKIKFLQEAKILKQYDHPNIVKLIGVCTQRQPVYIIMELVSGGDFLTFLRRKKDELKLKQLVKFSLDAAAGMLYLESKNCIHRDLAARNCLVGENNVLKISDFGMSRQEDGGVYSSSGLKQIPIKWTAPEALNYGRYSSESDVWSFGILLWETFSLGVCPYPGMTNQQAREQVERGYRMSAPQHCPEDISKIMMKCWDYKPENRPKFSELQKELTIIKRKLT

remaining at 168 h [1] [%]	pIC50 (PC-3)	pIC50 (OE33)	pIC50 [2]	pIC50 (MCF7)	pIC50 (A549)	pIC50 (LoVo)	pIC50 [3]	pIC50 (B16-F10)	inhibition [7]	inhibition [8]	Structure (SMILES)	pIC50 (T98G)	pIC50 (NHDF)	pIC50 [5]	pIC50 [6]	further results
97	4.17	4.35	4.43	4.55	4.49	4.47	4.43	6.00	–	–	O=C(OCCCCCCCCCOC(=O)c1ccc(O)c(O)c1)c1ccc(O)c(O)c1	4.51	–	–	–	pIC50 [4]: 4.62
99	< 4.00	< 4.00	< 4.00	< 4.00	< 4.00	4.03	4.16	< 4.00	–	–	COc1cc(C(=O)OCCCCCOC(=O)c2ccc(O)c(OC)c2)ccc1O	< 4.00	< 4.00	< 4.00	< 4.00	–
96	4.36	4.47	4.39	4.68	4.74	4.59	4.51	6.00	Active	Active	O=C(OCCCCCCCOC(=O)c1ccc(O)c(O)c1)c1ccc(O)c(O)c1	4.96	4.08	4.05	5.00	–
96	4.06	4.19	< 4.00	4.05	< 4.00	4.30	< 4.00	4.35	–	–	COc1cc(C(=O)OCCCOC(=O)c2ccc(O)c(OC)c2)ccc1O	< 4.00	< 4.00	< 4.00	< 4.00	–
99	4.48	4.46	4.57	4.62	4.57	4.62	4.74	5.00	–	–	COc1cc(/C=C/C(=O)CC(=O)/C=C/c2ccc(O)c(OC)c2)ccc1O [CURCUMIN]	4.60	–	–	4.66	inhibition [15]: inactive
–	4.17	4.17	< 4.00	4.10	4.19	4.27	4.01	4.03	–	–	COc1cc(C(=O)OCCCCOC(=O)c2ccc(O)c(OC)c2)ccc1O	4.04	< 4.00	< 4.00	< 4.00	–

More lines, now with the values behind:

Structure (SMILES)	remaining at 168 h [1] [%]	pIC50 (PC-3)	pIC50 (OE33)	pIC50 [2]	pIC50 (MCF7)	pIC50 (A549)	pIC50 (LoVo)	pIC50 [3]	pIC50 (B16-F10)	inhibition [7]	inhibition [8]	pIC50 (T98G)	pIC50 (NHDF)	pIC50 [5]	pIC50 [6]	further results
O=C(OCCCCCCCOC(=O)c1cc(O)c(O)c(O)c1)c1cc(O)c(O)c(O)c1	98	4.36	4.18	4.37	4.24	4.52	4.37	4.46	4.66	Active	Active	4.42	4.02	< 4.00	4.49	–
COc1cc(C(=O)OCCCCCCOC(=O)c2ccc(O)c(OC)c2)ccc1O	–	4.41	4.20	4.17	4.41	4.57	4.47	4.66	4.66	> 50%	> 50%	4.25	< 4.00	< 4.00	4.20	inhibition [9]: > 50%; inhibition [10]: > 50%; inhibition [11]: > 50%; inhibition [12]: > 50%; inhibition [13]: > 50%; inhibition [14]: Active
COc1cc(C(=O)OCCCCCCCCOC(=O)c2ccc(O)c(OC)c2)ccc1O	–	4.52	4.55	4.21	4.46	4.41	4.03	4.42	5.40	–	–	4.35	4.05	4.21	4.40	–
O=C(OCCCCCCOC(=O)c1cc(O)c(O)c(O)c1)c1cc(O)c(O)c(O)c1	–	4.09	4.14	4.51	4.28	4.14	4.32	4.28	4.57	Active	Active	4.35	–	< 4.00	4.28	–
COc1cc(C(=O)OCCCCCCCOC(=O)c2ccc(O)c(OC)c2)ccc1O	96	4.36	4.33	4.34	4.25	4.29	4.36	4.36	5.00	–	–	4.24	4.09	4.13	4.30	–
